This is an account of results in PubChem BioAssay AID488779 (The Scripps Research Institute Molecular Screening Center, 2010).

Active and inactive are the calls of the source.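 Rule for the calls: active = SF-1 luciferase reporter signal in cells inhibited by more than 25%; inactive = the rest.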

Chain of Steroidogenic factor 1 (Homo sapiens) (Q13285 whole entry, looked up): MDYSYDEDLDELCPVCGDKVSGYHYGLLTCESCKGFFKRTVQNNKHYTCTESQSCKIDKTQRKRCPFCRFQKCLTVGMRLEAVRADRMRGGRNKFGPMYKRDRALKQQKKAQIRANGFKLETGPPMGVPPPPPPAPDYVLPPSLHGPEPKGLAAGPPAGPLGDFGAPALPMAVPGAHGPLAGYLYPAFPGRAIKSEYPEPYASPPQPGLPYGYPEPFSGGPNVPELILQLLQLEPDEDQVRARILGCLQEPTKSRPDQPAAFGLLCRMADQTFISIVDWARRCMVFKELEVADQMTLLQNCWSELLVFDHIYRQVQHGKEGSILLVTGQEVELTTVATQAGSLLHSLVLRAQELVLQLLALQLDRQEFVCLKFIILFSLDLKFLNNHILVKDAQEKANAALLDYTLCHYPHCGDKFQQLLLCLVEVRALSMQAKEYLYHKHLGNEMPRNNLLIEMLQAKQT

This test concerns the target Steroidogenic factor 1 (Homo sapiens) (UniProt Q13285). Briefly: SF-1 inhibition in luciferase reporter cells, confirmation, selectivity assay for LRH1 inverse agonist project, cell-based, luminescence, powder samples, single concentration (AID 488779). The note with it: HEK293T SF-1 5xSFRE luciferase reporter, 20 h; at 5 µM; hits give high values. The essentials:
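Material: HEK293T cells with SF-1 and SFRE-luciferase reporter; Doses: single 5 µM compound dose; Timing: 20 h compound exposure after 24 h transfection and replating; Signal: luciferase luminescence; Replication: triplicates.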
For orientation: inhibition means the change of the read-out against control, counted positive when it falls. For the compound `O=c1cc(N2CCN(c3ccccn3)CC2)[nH]c(=O)n1C1CCCCC1`, the inhibition is -7% (inactive). Consider `O=c1cc(N2CCCC2)[nH]c(=O)n1C1CCCCC1`, for which the inhibition was 5% (inactive). Then `CCN1CCN(c2cc(=O)n(C3CCCCC3)c(=O)[nH]2)CC1`, with 5% (inactive); and `Cc1cc(C)cc(N2CCN(c3cc(=O)n(C4CCCCC4)c(=O)[nH]3)CC2)c1`, with -4% (inactive); and `C=CCn1c(=O)cc(N2CCN(c3cccc(C(F)(F)F)c3)CC2)[nH]c1=O`, with -164% (inactive). For `CCn1c(=O)cc(N2CCN(c3cccc(Cl)c3)CC2)[nH]c1=O`, the inhibition is -10% (inactive). Then `O=c1cc(N2CCN(c3cc(C(F)(F)F)ccn3)CC2)[nH]c(=O)n1C1CCCCC1`, with -83% (inactive).

As to `C=CCN1CCN(c2cc(=O)n(C3CCCCC3)c(=O)[nH]2)CC1`, the inhibition was -13% (inactive). As to `O=c1cc(N2CCN(c3ccc(F)cc3)CC2)[nH]c(=O)n1C1CCCCC1`, the inhibition was -2% (inactive). Then `O=c1cc(N2CCN(C(c3ccccc3)c3ccccc3)CC2)[nH]c(=O)n1C1CCCCC1`, with -8% (inactive); and `O=c1cc(N2CCN(c3ccnc4cc(Cl)ccc34)CC2)[nH]c(=O)n1C1CCCCC1`, with 11% (inactive); and `O=c1cc(N2CCN(c3ncccc3Cl)CC2)[nH]c(=O)n1C1CCCCC1`, with 13% (inactive). `CC1CCN(c2cc(=O)n(Cc3ccc(F)cc3)c(=O)[nH]2)CC1`: the inhibition is 0% (inactive). Then `O=c1cc(N2CCN(c3ccccc3C(F)(F)F)CC2)[nH]c(=O)n1C1CCCCC1`, with 5% (inactive).

`O=c1cc(N2CCN(c3cc(Cl)cc(Cl)c3)CC2)[nH]c(=O)n1C1CCCCC1`: the inhibition is -9% (inactive).

For `O=c1cc(N2CCN(c3cccc(C(F)(F)F)c3)CC2)[nH]c(=O)n1C1CCCCC1`, the inhibition is -1% (inactive). `CCn1c(=O)cc(N2CCN(c3cccc(C(F)(F)F)c3)CC2)[nH]c1=O`: the inhibition was -81% (inactive). Then `O=c1cc(N2CCN(c3cccc(Cl)c3)CC2)[nH]c(=O)n1C1CCCCC1`, with 5% (inactive); and `O=c1cc(N2CCN(CCN3CCOCC3)CC2)[nH]c(=O)n1C1CCCCC1`, with 9% (inactive). Then `O=C(c1ccccc1)N1CCN(c2cc(=O)n(C3CCCCC3)c(=O)[nH]2)CC1`, with 2% (inactive); and `Cn1c(=O)cc(N2CCN(c3cccc(Cl)c3)CC2)[nH]c1=O`, with -2% (inactive); and `O=c1cc(N2CCN(c3cccc(Br)c3)CC2)[nH]c(=O)n1C1CCCCC1`, with -23% (inactive). With `O=c1cc(N2CCN(c3ccccc3Cl)CC2)[nH]c(=O)n1C1CCCCC1`, the inhibition is -19% (inactive). Then `C=CCn1c(N2CCN(c3cccc(C(F)(F)F)c3)CC2)cc(=O)n(C2CCCCC2)c1=O`, with -24% (inactive); and `O=c1cc(N2CCN(Cc3ccc(Cl)cc3)CC2)[nH]c(=O)n1C1CCCCC1`, with -4% (inactive). Then `O=c1cc(N2CCN(c3ccc(F)cc3F)CC2)[nH]c(=O)n1C1CCCCC1`, with -49% (inactive). Then `O=c1cc(N2CCN(c3cccc(F)c3)CC2)[nH]c(=O)n1C1CCCCC1`, with -112% (inactive). As for `O=c1cc(N2CCN(c3cccc(Cl)c3)CC2)[nH]c(=O)[nH]1`, the inhibition is 2% (inactive). Then `O=c1cc(N2CCN(c3nccc4occc34)CC2)[nH]c(=O)n1C1CCCCC1`, with -14% (inactive). On to `CCn1c(=O)cc(N2CCN(c3ccc(F)cc3)CC2)[nH]c1=O`, for which the inhibition is 10% (inactive). In the case of `O=c1cc(N2CCN(c3cccc(C(F)(F)F)n3)CC2)[nH]c(=O)n1C1CCCCC1`, the inhibition is 9% (inactive). Then `O=c1cc(N2CCN(c3nc(-c4ccccc4)ns3)CC2)[nH]c(=O)n1C1CCCCC1`, with 1% (inactive); and `O=c1cc(N2CCN(c3cccc(Cl)c3Cl)CC2)[nH]c(=O)n1C1CCCCC1`, with 3% (inactive); and `O=c1cc(N2CCOCC2)[nH]c(=O)n1C1CCCCC1`, with 0% (inactive). `CCn1c(=O)cc(N2CCN(Cc3ccccc3)CC2)[nH]c1=O`: the inhibition is 27%. Turning to `O=C(c1ccco1)N1CCN(c2cc(=O)n(C3CCCCC3)c(=O)[nH]2)CC1`, the inhibition is 6% (inactive). Take `O=c1cc(N2CCc3ccccc32)[nH]c(=O)n1C1CCCCC1`: the inhibition is 23% (inactive). Turning to `N#CCn1c(N2CCN(c3cccc(C(F)(F)F)c3)CC2)cc(=O)n(C2CCCCC2)c1=O`, the inhibition is 4% (inactive). Then `O=c1cc(N2CCN(c3cccc(C(F)(F)F)c3)CC2)[nH]c(=O)n1Cc1ccccc1`, with 1% (inactive). As for `O=c1cc(N2CCN(c3ccccc3)CC2)[nH]c(=O)n1Cc1ccc(F)cc1`, the inhibition is -18% (inactive).

As to `O=c1cc(N2CCN(Cc3ccc4c(c3)OCO4)CC2)[nH]c(=O)n1C1CCCCC1`, the inhibition is 24%.

In the case of `COC(=O)C1CCN(c2cc(=O)n(C3CCCCC3)c(=O)[nH]2)CC1`, the inhibition is 6% (inactive). Turning to `CCn1c(=O)cc(N2CCN(c3ccccc3)CC2)[nH]c1=O`, the inhibition is 7% (inactive).

As for `O=c1cc(N2CCN(c3ccccc3)CC2)[nH]c(=O)n1C1CCCCC1`, the inhibition was -3% (inactive). Then `CCn1c(=O)cc(N2CCN(C(=O)c3ccco3)CC2)[nH]c1=O`, with 30%; and `COc1ccc(N2CCN(c3cc(=O)n(C4CCCCC4)c(=O)[nH]3)CC2)cc1`, with 5% (inactive); and `CC1CCN(c2cc(=O)n(C3CCCCC3)c(=O)[nH]2)CC1`, with -5% (inactive). Then `CCOC(=O)N1CCN(c2cc(=O)n(C3CCCCC3)c(=O)[nH]2)CC1`, with 19% (inactive); and `Cc1ccc(C)n1CCN1CCN(c2cc(=O)n(C3CCCCC3)c(=O)[nH]2)CC1`, with 7% (inactive); and `Cc1ccc(Cl)cc1N1CCN(c2cc(=O)n(C3CCCCC3)c(=O)[nH]2)CC1`, with -12% (inactive).

Regarding `O=c1cc(N2CCC(Cc3ccccc3)CC2)[nH]c(=O)n1C1CCCCC1`, the inhibition was 9% (inactive).

As for `O=c1cc(N2CCCCC2)[nH]c(=O)n1C1CCCCC1`, the inhibition was 23% (inactive).

Turning to `O=c1cc(N2CCN(c3cccc(C(F)(F)F)c3)CC2)[nH]c(=O)n1-c1ccccc1`, the inhibition was -3% (inactive). Then `O=c1cc(N2CCN(c3ccc(C(F)(F)F)cc3)CC2)[nH]c(=O)n1C1CCCCC1`, with 1% (inactive); and `Cn1c(=O)cc(N2CCN(c3ccc(F)cc3)CC2)[nH]c1=O`, with -2% (inactive); and `O=c1cc(N2CCN(c3cccc(C(F)(F)F)c3)CC2)n(Cc2ccccc2)c(=O)n1C1CCCCC1`, with 3% (inactive). Take `O=c1cc(N2CCN(c3cccc(Cl)n3)CC2)[nH]c(=O)n1C1CCCCC1`: the inhibition is -3% (inactive). Then `CC(C)Cn1c(=O)cc(N2CCN(c3cccc(C(F)(F)F)c3)CC2)[nH]c1=O`, with -95% (inactive); and `O=c1cc(N2CCN(C3CCCCC3)CC2)[nH]c(=O)n1C1CCCCC1`, with 9% (inactive); and `O=c1cc(N2CCN(c3ncccc3C(F)(F)F)CC2)[nH]c(=O)n1C1CCCCC1`, with 5% (inactive).
